What was measured:
Population PK analysis = format: in vivo, human
Summary of the method: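 Oral dosing; patients fasted 1 h before and 2 h after. Sparse plasma samples were taken pre-dose and 1–3 h post-dose on days 29, 43 and 99, with richer sampling on the intermittent schedule. Two-compartment model with first-order absorption and elimination, fitted by first-order conditional estimation with interaction. It estimated clearance, intercompartment clearance, central/peripheral volumes, absorption rate, inter-subject variability and residual error, and explored covariates.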

patients [1] = settings: cited from earlier work
patients [2] = settings: cited from earlier work; remark: listed apart in the source
[3] = GSK458 as mono-therapy, estimate (SD)

Structure (SMILES)	Clearance, CL/F (Population PK analysis; [3])	Volume of central compartment Vc/F (Population PK analysis; [3])	Volume of peripheral compartment Vp/F (Population PK analysis; [3])	Vd (Population PK analysis; human, in vivo, oral)	clearance (Population PK analysis; human, in vivo, oral)	PK of GSK458 alone versus in combination with trametinib (post hoc estimates) (Population PK analysis; in vivo)	Inter-compartment clearance (Population PK analysis; population PK model of GSK458)	Inter-individual variability on central volume (Population PK analysis; population PK model of GSK458)	Inter-individual variability on clearance (Population PK analysis; population PK model of GSK458)	Peripheral volume of distribution (Population PK analysis; population PK model of GSK458)	Most frequently reported treatment-related adverse events, single agent (patients [1])	Maximum tolerated dose (MTD), single agent (patients [1]; once daily)	Most frequently reported treatment-related toxicities, single agent (patients [2])	Plasma half-life (patients [2]; no reference given)	Recommended phase II dose (RP2D), single agent (patients [2]; once daily)
COc1ncc(-c2ccc3nccc(-c4ccnnc4)c3c2)cc1NS(=O)(=O)c1ccc(F)cc1F [GSK458]	3.88 (1.9) L/h	17.81 (17.4) L	54.67 (48.7) L	8.95 L	54.2 mL/min	No significant difference was observed	2.71 L/h	~97%	approximately 53%	38.4 L	diarrhea, fatigue, nausea, decreased appetite, vomiting, and hyerpglycemia	2.5 mg	–	–	–
CC(=O)Nc1cccc(-n2c(=O)n(C3CC3)c(=O)c3c(Nc4ccc(I)cc4F)n(C)c(=O)c(C)c32)c1 [trametinib]	–	–	–	–	–	–	–	–	–	–	–	–	rash or acneiform dermatitis, diarrhea, fatigue, nausea, and vomiting	five days	2 mg

Reference: article PMC7574157 (Investigational new drugs, 2016)
